Results published in ChEMBL document CHEMBL1130195, “6-Chloro-5-methyl-1-[[2-[(2-methyl-3-pyridyl)oxy]-5-pyridyl]carbamoyl]- indoline (SB-242084): the first selective and brain penetrant 5-HT2C receptor antagonist” (J Med Chem, 1997).
pIC50, pKi: −log10 of the molar value.

Key:
[1] = biological target: 5-hydroxytryptamine receptor 2A (Homo sapiens, UniProt P28223); test: Displacement of [3H]ketanserin from 5-hydroxytryptamine 2A receptor expressed in HEK 293 cells; assay type: cell-based, HEK293
5-hydroxytryptamine receptor 2A, sequence (P28223 whole entry): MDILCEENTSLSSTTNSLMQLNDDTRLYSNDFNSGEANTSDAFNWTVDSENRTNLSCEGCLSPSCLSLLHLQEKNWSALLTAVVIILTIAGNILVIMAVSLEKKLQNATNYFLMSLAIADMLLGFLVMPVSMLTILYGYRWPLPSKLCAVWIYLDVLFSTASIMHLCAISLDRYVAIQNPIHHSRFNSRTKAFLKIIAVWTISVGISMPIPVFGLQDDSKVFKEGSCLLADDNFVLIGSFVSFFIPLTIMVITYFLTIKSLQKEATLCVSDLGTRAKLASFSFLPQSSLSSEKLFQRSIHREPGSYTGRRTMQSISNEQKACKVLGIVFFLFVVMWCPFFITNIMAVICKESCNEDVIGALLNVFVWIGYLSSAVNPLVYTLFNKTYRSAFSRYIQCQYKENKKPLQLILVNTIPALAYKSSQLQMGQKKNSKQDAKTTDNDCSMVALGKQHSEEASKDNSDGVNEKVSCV
How it was run: (§1)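 Human cloned receptors expressed in HEK 293 cells. Radioligands: [3H]5-HT for 5-HT2B, [3H]ketanserin for 5-HT2A, [3H]mesulergine for 5-HT2C. Each value is the mean of at least two determinations, each within 0.2 log unit of the mean.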

[2] = test system: Rattus norvegicus; test: Mean dose required to reverse m-chlorophenyl-piperazine (mCPP) induced hypolocomotion (7 mg/kg ip administered 30 min pretest); assay type: functional; conditions: 0.5 h, read-out: ID50 (the source's name)
How it was run: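 Test compound given orally. Hypolocomotion was induced by mCPP, 7 mg/kg ip, 30 min pretest. The ID50 is the dose reversing hypolocomotion by 50%, reported as mean with confidence limits.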

[3] = biological target: T1, 5-hydroxytryptamine receptor 2C (Homo sapiens, UniProt P28335); test: Displacement of [3H]mesulergine from 5-hydroxytryptamine 2C receptor expressed in HEK 293 cells; assay type: cell-based, HEK293; how it was run: as §1
T1 sequence (P28335 whole entry): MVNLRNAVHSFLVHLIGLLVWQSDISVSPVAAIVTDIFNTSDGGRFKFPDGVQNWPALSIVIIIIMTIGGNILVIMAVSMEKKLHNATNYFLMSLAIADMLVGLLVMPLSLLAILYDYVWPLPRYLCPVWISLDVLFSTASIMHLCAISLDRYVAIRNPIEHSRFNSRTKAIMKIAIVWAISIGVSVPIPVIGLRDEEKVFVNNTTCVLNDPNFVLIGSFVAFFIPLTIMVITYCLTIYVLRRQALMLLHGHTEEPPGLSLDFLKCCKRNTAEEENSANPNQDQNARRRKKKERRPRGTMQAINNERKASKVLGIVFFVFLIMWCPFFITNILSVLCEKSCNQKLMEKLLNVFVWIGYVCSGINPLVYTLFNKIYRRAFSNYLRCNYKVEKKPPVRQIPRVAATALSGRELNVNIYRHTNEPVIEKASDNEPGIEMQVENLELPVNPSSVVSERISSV

[4] = biological target: Serotonin 2 receptors; 5-HT2a & 5-HT2c (Homo sapiens) (UniProt P28223+P28335); test: Selectivity for 5-HT2C over 5-HT2A receptor; assay type: protein assay
Serotonin 2 receptors; 5-HT2a & 5-HT2c (Homo sapiens), sequence (P28223 whole entry, looked up, one chain of several): as the sequence (P28223 whole entry) above

[5] = biological target: 5-hydroxytryptamine receptor 2B (Homo sapiens, UniProt P41595); test: Displacement of [3H]5-HT from 5-hydroxytryptamine 2B receptor expressed in HEK 293 cells; assay type: cell-based, HEK293; how it was run: as §1
5-hydroxytryptamine receptor 2B, sequence (P41595 whole entry): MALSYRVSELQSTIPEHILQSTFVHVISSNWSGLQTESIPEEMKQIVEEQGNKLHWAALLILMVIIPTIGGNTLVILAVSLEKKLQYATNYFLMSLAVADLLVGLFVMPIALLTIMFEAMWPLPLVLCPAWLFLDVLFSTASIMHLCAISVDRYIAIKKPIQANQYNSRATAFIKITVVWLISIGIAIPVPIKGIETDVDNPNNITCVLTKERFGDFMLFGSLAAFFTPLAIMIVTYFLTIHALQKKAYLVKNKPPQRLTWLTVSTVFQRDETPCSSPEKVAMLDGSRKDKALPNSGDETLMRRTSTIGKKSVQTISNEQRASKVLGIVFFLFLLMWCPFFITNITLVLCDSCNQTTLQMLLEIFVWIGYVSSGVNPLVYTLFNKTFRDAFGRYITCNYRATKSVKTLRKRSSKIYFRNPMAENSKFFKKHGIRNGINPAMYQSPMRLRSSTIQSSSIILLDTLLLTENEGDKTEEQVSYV

[6] = biological target: Cytochrome P450 2C9 (Homo sapiens, UniProt P11712); test: Inhibition of heterologously expressed human Cytochrome P450 2C9 at 100 uM; assay type: ADME
Cytochrome P450 2C9, sequence (P11712 whole entry): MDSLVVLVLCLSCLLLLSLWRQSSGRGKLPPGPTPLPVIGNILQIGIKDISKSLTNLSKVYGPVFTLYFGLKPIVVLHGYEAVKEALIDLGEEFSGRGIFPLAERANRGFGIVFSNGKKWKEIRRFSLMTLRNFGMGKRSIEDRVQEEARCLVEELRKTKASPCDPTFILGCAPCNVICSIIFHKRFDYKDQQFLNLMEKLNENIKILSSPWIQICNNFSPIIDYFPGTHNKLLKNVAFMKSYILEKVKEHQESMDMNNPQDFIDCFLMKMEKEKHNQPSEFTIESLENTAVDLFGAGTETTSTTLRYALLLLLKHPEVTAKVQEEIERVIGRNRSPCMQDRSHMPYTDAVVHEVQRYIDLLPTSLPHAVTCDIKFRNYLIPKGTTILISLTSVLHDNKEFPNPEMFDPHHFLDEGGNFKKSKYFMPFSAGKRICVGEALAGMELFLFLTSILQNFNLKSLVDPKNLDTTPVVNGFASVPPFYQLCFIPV

[7] = biological target: T2, Cytochrome P450 3A4 (Homo sapiens, UniProt P08684); test: Inhibition of heterologously expressed human Cytochrome P450 3A at 1 uM
T2 sequence (P08684 whole entry): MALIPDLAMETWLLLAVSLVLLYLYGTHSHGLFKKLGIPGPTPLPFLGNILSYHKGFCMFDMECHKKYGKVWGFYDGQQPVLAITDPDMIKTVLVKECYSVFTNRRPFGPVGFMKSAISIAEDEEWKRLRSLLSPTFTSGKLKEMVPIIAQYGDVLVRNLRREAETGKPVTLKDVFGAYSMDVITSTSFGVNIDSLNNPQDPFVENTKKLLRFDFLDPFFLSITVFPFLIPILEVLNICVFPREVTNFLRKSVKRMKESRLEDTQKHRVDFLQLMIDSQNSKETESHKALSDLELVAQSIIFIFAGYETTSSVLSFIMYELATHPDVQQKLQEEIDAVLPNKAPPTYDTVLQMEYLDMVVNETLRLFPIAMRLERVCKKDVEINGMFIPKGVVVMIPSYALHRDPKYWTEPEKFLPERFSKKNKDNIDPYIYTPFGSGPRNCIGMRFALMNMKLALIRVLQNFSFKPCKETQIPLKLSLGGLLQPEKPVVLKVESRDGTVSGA

[8] = biological target: T3, Cytochrome P450 1A2 (Homo sapiens, UniProt P05177); test: Inhibition of heterologously expressed human Cytochrome P450 1A2 at 500 uM; assay type: ADME
T3 sequence (P05177 whole entry): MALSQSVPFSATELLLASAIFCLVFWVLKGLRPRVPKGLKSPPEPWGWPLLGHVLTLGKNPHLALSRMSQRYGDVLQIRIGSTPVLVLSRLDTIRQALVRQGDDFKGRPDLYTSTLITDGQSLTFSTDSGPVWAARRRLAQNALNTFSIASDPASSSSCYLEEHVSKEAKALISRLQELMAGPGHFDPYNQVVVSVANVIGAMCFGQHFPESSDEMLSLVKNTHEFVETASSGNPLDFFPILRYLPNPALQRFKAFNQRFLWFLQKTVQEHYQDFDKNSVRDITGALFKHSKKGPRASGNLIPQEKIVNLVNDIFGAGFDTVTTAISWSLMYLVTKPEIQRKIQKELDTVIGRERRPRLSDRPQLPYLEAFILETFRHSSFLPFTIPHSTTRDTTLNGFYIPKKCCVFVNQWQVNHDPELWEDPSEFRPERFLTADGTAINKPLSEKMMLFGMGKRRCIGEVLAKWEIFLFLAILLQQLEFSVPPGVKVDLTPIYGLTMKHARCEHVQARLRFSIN

[9] = biological target: Cytochrome P450 2D6 (Homo sapiens, UniProt P10635); test: Inhibition of heterologously expressed human Cytochrome P450 2D6 at 10 uM; assay type: ADME
Cytochrome P450 2D6, sequence (P10635 whole entry): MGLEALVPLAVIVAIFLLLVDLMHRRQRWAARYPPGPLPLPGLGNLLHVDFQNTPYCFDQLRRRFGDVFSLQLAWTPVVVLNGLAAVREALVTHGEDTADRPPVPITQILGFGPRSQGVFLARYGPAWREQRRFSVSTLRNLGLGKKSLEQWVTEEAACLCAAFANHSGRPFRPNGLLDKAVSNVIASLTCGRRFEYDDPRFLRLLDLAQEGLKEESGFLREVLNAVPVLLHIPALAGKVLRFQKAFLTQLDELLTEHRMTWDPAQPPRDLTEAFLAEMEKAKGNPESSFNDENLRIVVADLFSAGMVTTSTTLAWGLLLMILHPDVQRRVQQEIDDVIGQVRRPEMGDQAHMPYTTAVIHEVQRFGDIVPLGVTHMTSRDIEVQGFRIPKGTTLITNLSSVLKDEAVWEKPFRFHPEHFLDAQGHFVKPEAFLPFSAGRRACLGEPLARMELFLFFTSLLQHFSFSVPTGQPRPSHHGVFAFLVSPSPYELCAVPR

[10] = biological target: T2, Cytochrome P450 3A4; test: Inhibition of heterologously expressed human Cytochrome P450 3A at 1 uM; assay type: ADME
[11] = biological target: Cytochrome P450 2C19 (Homo sapiens) (UniProt P33261); test: Inhibition of heterologously expressed human Cytochrome P450 2C19 at 100 uM
Cytochrome P450 2C19 (Homo sapiens), sequence (P33261 whole entry, looked up): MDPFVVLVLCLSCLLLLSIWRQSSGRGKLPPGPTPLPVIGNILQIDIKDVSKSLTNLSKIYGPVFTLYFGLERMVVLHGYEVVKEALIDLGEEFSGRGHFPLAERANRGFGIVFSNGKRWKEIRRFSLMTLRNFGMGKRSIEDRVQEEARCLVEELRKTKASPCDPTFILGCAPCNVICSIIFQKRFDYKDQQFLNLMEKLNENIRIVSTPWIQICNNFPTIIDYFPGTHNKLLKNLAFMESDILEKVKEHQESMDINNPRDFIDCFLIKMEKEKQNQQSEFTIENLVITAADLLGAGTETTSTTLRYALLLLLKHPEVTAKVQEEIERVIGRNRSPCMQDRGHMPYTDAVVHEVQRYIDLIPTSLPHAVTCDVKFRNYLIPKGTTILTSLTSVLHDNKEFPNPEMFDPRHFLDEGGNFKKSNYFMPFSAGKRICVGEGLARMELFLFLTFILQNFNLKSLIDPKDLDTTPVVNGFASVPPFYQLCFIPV

[12] = biological target: Cytochrome P450 2C19 (Homo sapiens) (UniProt P33261); test: as above; remark: listed apart in the source

SMILES | pKi [1] | pKi [5] | pIC50 [6] | pIC50 [7] | pIC50 [8] | pIC50 [9] | pIC50 [12] | ED50 [2] [mg/kg] | pKi [3] | Selectivity ratio [4] | pIC50 [10] | pIC50 [11]
Cc1cc2c(cc1Cl)N(C(=O)Nc1cccnc1)CC2 | 6.80 | – | – | – | – | – | – | 0.6 | 8.20 | 30 | – | –
Cc1cc2c(cc1Cl)N(C(=O)Nc1ccc(Oc3cccnc3C)nc1)CC2 [SB-242084] | 6.80 | 7.00 | < 4.00 | – | < 4.00 | < 4.00 | – | 2 | 9.00 | 160 | < 4.00 | < 4.00

Further lines, with some results ahead:

pKi [1] | pKi [5] | pIC50 [6] | pIC50 [7] | pIC50 [8] | pIC50 [9] | pIC50 [12] | SMILES | ED50 [2] [mg/kg] | pKi [3] | Selectivity ratio [4] | pIC50 [10] | pIC50 [11]
6.40 | 7.90 | < 4.00 | < 4.00 | 7.89 | 6.96 | – | CSc1cc2c(cc1C(F)(F)F)N(C(=O)Nc1cccnc1)CC2 | 1.5 | 8.60 | – | – | –
5.60 | – | – | – | – | – | – | CSc1cc2c(cc1Cl)N(C(=O)Nc1cccnc1)CC2 | 10 | 8.20 | 420 | – | –
5.70 | 7.60 | < 4.00 | – | 7.30 | 4.52 | < 4.00 | Cn1ccc2cc3c(cc21)CCN3C(=O)Nc1cccnc1 | 5.5 | – | – | – | –
